Results published in ChEMBL document CHEMBL1154176, “Thiazolidinedione derivatives as PTP1B inhibitors with antihyperglycemic and antiobesity effects” (Bioorg Med Chem Lett, 2009).
The source made the active and inactive calls. No cut-off for these calls is given here.

Columns and labels:
[1] = target: T1, Tyrosine-protein phosphatase non-receptor type 1 (Homo sapiens, UniProt P18031); experiment: Inhibition of PTP1B
T1 sequence (P18031 whole entry): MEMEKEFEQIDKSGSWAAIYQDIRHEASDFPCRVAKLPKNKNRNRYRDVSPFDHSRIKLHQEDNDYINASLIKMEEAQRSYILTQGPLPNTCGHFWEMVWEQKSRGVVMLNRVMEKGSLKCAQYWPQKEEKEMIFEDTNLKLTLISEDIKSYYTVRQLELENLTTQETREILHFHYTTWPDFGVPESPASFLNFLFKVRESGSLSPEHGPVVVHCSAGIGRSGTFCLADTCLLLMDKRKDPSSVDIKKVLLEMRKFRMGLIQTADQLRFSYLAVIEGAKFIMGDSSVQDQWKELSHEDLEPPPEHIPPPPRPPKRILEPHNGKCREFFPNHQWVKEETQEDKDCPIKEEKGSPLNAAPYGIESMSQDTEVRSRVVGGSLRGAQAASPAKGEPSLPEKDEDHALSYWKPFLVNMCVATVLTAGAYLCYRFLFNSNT

[2] = target: Tyrosine-protein phosphatase non-receptor type 6 (Homo sapiens, UniProt P29350); experiment: Inhibition of SHP1 catalytic domain expressed in Escherichia coli
Outline: (§1)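 Phosphatase activity was measured as p-nitrophenyl phosphate hydrolysis (2 mM pNPP in the reaction) over a range of inhibitor concentrations to derive IC50. Conditions were identical for all enzymes except enzyme level: PTP1B 40 nM, E. coli-expressed SHP-1 catalytic domain 100 nM, E. coli-expressed YPTP1 15 nM, LAR-D1 and TC-PTP 33 units/mL. Ki was calculated as IC50 = Ki(1+[S]/KM). Mean ± SD of two or more experiments.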

[3] = target: T2, Tyrosine-protein phosphatase non-receptor type 2 (Homo sapiens, UniProt P17706); experiment: Inhibition of TC-PTP; outline: as §1
T2 sequence (P17706 whole entry): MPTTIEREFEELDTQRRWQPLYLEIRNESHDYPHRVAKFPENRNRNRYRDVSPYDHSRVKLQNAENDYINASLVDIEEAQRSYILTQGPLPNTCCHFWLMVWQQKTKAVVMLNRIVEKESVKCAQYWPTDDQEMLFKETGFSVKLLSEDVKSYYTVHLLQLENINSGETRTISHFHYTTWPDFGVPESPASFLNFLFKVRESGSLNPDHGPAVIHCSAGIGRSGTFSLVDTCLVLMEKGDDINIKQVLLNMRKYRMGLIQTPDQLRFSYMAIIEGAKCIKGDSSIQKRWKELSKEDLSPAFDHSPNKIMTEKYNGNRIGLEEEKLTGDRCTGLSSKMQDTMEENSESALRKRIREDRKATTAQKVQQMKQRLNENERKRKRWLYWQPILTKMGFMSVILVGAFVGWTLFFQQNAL

Mus musculus [4] = experiment: Hypoglycemic activity in high fat diet-induced obese C57BL/6J Jms Slc mouse model assessed as total cholesterol level at 143 mg/kg/day, po for 4 weeks administered with high fat diet followed by 5 days recovery period on their own high fat diet with drug (Rvb= 152 +/- 6 mg/dL); assay type: functional
Outline: (§2)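 HFD-obese mice (8 wk HFD) received HFD with drug in the diet (2.0 g/kg diet) for 4 wk, then continued 5 d on their diets. After an overnight fast and anesthesia, blood was taken by cardiac puncture. Serum triglyceride and total cholesterol were measured by enzymatic kits, and NEFA by a half-micro test kit. Mean ± SD, n = 8/group; one-way ANOVA.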

Mus musculus [5] = experiment: Antiobesity activity in high fat diet-induced obese C57BL/6J Jms Slc mouse model assessed as decrease in body weight gain per kilocalories of food intake at 143 mg/kg/day, po for 4 weeks administered with high fat diet; assay type: functional; parameters: scale not given: the % may be the effect or the level left
Outline: (§3)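 Male C57BL/6J Jms Slc mice were acclimatized 1 wk on low-fat diet (10% kcal fat), then fed high-fat diet (45% kcal fat) ad libitum for 8 wk. They were split into groups of equal mean body weight and given HFD or HFD with drug mixed into the food (2.0 g/kg diet; DMSO plus 1% aqueous polyglycerol fatty acid ester) for 4 wk. Read-outs: weight gain and feed efficiency (weight gain/kcal ×100).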

[6] = Inhibition of Yersinia YOP
Outline: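 Purchased YOP enzyme at 50 units (manufacturer's definition)/mL, with p-nitrophenyl phosphate substrate at 2 mM in the reaction mixture. pNPP hydrolase activity was measured across a range of inhibitor concentrations to derive IC50. Ki was obtained from IC50 = Ki(1 + [S]/KM). Values are mean and SD of two or more experiments.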

[7] = Selectivity for PTP1B over membrane proximal catalytic domain of LAR
Mus musculus [8] = experiment: Antiobesity activity in high fat diet-induced obese C57BL/6J Jms Slc mouse model assessed as epididymal fat at 143 mg/kg/day, po for 4 weeks administered with high fat diet followed by 5 days recovery period on their own high fat diet with drug (Rvb= 1.87 +/- 0.08 g); assay type: functional
Outline: (§4)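 Obesity was induced by HFD (45% kcal fat) for 8 wk, followed by 4 wk of HFD or HFD with drug in the diet (2.0 g/kg diet). After the glucose tolerance test, mice stayed on their diets for 5 d more and were fasted overnight. Epididymal and retroperitoneal fat pads were excised and weighed. Significance versus HFD by one-way ANOVA.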

[9] = Selectivity for PTP1B over yeast PTP1
Mus musculus [10] = experiment: Antiobesity activity in high fat diet-induced obese C57BL/6J Jms Slc mouse model assessed as retroperitoneal fat at 143 mg/kg/day, po for 4 weeks administered with high fat diet followed by 5 days recovery period on their own high fat diet with drug (Rvb= 0.69 +/- 0.06 g); assay type: functional; outline: as §4
[11] = target: Receptor-type tyrosine-protein phosphatase F (Homo sapiens, UniProt P10586); experiment: Inhibition of membrane proximal catalytic domain of LAR; outline: as §1
Mus musculus [12] = experiment: Hypoglycemic activity in high fat diet-induced obese C57BL/6J Jms Slc mouse model assessed as triglyceride level at 143 mg/kg/day, po for 4 weeks administered with high fat diet followed by 5 days recovery period on their own high fat diet with drug (Rvb= 124 +/- 16 mg/dL); assay type: functional; outline: as §2
[13] = Selectivity for PTP1B over TC-PTP
Mus musculus [14] = experiment: Hypoglycemic activity in high fat diet-induced obese C57BL/6J Jms Slc mouse model assessed as non-esterified free fatty acid level at 143 mg/kg/day, po for 4 weeks administered with high fat diet followed by 5 days recovery period on their own high fat diet with drug (Rvb= 0.71 +/- 0.22 mM); assay type: functional; outline: as §2
Mus musculus [15] = experiment: Hypoglycemic activity in high fat diet-induced obese C57BL/6J Jms Slc mouse model at 143 mg/kg/day, po for 4 weeks administered with high fat diet by glucose tolerance test; assay type: functional, organism-based
Outline: (§5)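 After 8 wk of HFD and 4 wk of HFD with drug in the diet (2.0 g/kg diet), mice were fasted 6 h. Fasting blood glucose was taken at 0 min, glucose was then injected intraperitoneally, and tail blood was sampled at timed intervals up to 120 min.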

Mus musculus [16] = experiment: Hypoglycemic activity in high fat diet-induced obese C57BL/6J Jms Slc mouse model assessed as reduction in fasting blood glucose level at 143 mg/kg/day, po for 4 weeks administered with high fat diet measured after 6 hrs of fasting; assay type: functional, organism-based; outline: as §5
Mus musculus [17] = experiment: Antiobesity activity in high fat diet-induced obese C57BL/6J Jms Slc mouse model assessed as body weight gain at 143 mg/kg/day, po for 4 weeks administered with high fat diet (Rvb= 4.88 +/- 0.46 g); assay type: functional; outline: as §3
[18] = Inhibition of yeast PTP1; parameters: species or system Saccharomyces cerevisiae; outline: as §1

Sequence of Tyrosine-protein phosphatase non-receptor type 6 (P29350 whole entry, the tested form may be a part): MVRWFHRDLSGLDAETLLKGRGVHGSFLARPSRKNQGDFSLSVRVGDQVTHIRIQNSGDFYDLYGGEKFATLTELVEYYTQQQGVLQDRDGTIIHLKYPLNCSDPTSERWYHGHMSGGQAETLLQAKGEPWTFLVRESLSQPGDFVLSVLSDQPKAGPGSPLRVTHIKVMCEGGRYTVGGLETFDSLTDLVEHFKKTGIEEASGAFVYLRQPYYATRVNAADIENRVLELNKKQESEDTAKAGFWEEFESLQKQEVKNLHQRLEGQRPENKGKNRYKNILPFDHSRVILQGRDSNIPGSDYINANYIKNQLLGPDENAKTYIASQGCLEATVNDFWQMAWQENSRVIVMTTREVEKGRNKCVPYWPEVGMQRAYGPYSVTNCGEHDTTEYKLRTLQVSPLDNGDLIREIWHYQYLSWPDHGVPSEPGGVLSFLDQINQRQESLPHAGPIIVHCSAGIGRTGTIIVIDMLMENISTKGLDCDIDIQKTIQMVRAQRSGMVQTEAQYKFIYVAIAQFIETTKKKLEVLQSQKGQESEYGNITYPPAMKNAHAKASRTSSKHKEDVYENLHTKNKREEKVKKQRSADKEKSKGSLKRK
Sequence of Receptor-type tyrosine-protein phosphatase F (P10586 whole entry, the tested form may be a part): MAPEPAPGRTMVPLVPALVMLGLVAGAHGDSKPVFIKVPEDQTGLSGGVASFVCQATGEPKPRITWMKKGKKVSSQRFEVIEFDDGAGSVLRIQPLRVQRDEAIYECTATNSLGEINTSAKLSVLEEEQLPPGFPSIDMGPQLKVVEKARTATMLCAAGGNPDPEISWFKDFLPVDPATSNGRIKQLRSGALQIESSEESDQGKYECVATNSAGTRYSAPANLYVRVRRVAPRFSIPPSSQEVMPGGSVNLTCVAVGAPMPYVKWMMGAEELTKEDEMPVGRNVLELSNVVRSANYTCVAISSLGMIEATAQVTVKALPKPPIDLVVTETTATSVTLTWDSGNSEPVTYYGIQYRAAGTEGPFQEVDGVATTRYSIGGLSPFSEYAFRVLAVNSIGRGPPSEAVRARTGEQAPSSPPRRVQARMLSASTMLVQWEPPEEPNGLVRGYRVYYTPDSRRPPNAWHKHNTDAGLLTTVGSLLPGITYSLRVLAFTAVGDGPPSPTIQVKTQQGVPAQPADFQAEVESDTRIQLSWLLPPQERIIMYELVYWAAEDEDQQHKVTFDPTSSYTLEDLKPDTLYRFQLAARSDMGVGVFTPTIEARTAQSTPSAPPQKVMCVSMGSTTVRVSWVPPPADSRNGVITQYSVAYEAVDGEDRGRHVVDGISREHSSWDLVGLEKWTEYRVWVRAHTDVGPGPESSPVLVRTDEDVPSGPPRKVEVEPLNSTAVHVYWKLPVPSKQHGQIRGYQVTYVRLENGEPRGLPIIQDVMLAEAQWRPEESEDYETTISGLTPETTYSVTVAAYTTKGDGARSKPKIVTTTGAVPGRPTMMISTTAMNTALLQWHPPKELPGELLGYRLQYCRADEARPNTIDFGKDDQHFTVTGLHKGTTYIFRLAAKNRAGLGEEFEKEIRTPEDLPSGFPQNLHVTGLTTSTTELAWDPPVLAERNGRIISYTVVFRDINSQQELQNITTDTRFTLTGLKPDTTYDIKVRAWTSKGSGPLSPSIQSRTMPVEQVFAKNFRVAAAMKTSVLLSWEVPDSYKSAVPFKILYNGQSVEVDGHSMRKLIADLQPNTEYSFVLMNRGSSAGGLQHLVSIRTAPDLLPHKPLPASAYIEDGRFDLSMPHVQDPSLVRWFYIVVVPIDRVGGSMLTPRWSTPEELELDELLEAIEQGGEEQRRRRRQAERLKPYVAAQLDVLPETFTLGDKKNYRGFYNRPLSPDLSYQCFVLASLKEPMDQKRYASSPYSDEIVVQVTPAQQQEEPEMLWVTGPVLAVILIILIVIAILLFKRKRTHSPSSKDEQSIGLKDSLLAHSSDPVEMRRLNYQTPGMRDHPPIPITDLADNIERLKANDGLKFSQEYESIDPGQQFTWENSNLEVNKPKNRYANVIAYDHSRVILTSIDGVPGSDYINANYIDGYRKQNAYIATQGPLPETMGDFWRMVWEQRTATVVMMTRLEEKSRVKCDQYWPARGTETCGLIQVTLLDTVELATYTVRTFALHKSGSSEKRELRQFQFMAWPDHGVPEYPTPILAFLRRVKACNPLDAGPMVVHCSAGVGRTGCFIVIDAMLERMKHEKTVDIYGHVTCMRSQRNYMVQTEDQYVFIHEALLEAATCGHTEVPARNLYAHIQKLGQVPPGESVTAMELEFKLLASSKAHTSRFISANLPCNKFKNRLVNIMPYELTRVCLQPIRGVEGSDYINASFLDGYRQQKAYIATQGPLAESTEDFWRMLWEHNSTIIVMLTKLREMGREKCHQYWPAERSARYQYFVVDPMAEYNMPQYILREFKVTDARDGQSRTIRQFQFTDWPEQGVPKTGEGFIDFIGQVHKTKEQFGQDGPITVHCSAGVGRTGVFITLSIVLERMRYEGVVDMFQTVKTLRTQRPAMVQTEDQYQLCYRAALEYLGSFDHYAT

**Q.** For `O=C1NC(=O)/C(=C/c2ccc(OCc3ccc(C(F)(F)F)cc3)c(Br)c2)S1`, which IC50 [1] is on record?
**A.** 5 µM

**Q.** With `O=C1NC(=O)/C(=C/c2ccc(OCc3ccccc3)c(Br)c2)S1` as the compound, how does the IC50 [1] read?
**A.** 15 µM

**Q.** Which IC50 [1] does the source give for `O=C1NC(=O)/C(=C/c2ccc(OCc3ccccc3)cc2)S1` here?
**A.** 64 µM

**Q.** For `Cc1c(C)c2c(c(C)c1O)CCC(C)(COc1ccc(CC3SC(=O)NC3=O)cc1)O2` (stereo unspecified) [TROGLITAZONE], which IC50 [1] is on record?
**A.** 55 µM

**Q.** With `O=C1NC(=O)/C(=C/c2cc(Br)ccc2OCc2ccccc2)S1` as the compound, how does the IC50 [1] read?
**A.** 9 µM

**Q.** With `O=C1NC(=O)/C(=C/c2ccc(OCc3ccc(F)cc3)cc2)S1` as the compound, how does the IC50 [1] read?
**A.** 68 µM

**Q.** What does the source list for `O=C1NC(=O)/C(=C/c2cc(Br)ccc2OCc2cc(C(F)(F)F)cc(C(F)(F)F)c2)S1`?
**A.** IC50 [2]: 5.8 µM; Ki [2]: 2.2 µM; IC50 [3]: 16 µM; Ki [3]: 4.5 µM; Activity (Mus musculus [4]): 125 mg/dL; Activity (Mus musculus [5]): 0.68%; IC50 [6]: 6 µM; fold change (FC) [7]: > 20; Activity (Mus musculus [8]): 1.27 g; fold change (FC) [9]: 3.7; IC50 [1]: 5 µM; Ki [1]: 2.1 µM; Activity (Mus musculus [10]): 0.42 g; IC50 [11]: > 100 µM; Activity (Mus musculus [12]): 78 mg/dL; fold change (FC) [13]: 2.2; Activity (Mus musculus [14]): 0.22 mM; Activity (Mus musculus [15]): Active; Activity (Mus musculus [16]): inactive; Activity (Mus musculus [17]): 2.16 g; IC50 [18]: 18 µM; Ki [18]: 7.7 µM

**Q.** For `O=C1NC(=O)/C(=C/c2ccc(OCc3ccccc3)c(-c3ccccc3)c2)S1`, which IC50 [1] is on record?
**A.** 9 µM

**Q.** Which IC50 [1] does the source give for `O=C1NC(=O)/C(=C/c2cc(Br)ccc2OCc2cccc(C(F)(F)F)c2)S1` here?
**A.** 8 µM

**Q.** With `O=C1NC(=O)/C(=C/c2cc(F)ccc2OCc2ccc(C(F)(F)F)cc2)S1` as the compound, how does the IC50 [1] read?
**A.** 15 µM

**Q.** For `O=C1NC(=O)/C(=C/c2ccc(OCc3ccc(F)cc3)c(Br)c2)S1`, which IC50 [1] is on record?
**A.** 11 µM

**Q.** For `CN(CCOc1ccc(CC2SC(=O)NC2=O)cc1)c1ccccn1` (stereo unspecified) [ROSIGLITAZONE], which IC50 [1] is on record?
**A.** 400 µM

**Q.** With `O=C1NC(=O)/C(=C/c2ccc(OCc3ccc(C(F)(F)F)cc3)cc2)S1` as the compound, how does the IC50 [1] read?
**A.** 14 µM

**Q.** With `O=C1NC(=O)/C(=C/c2cc(F)ccc2OCc2cc(C(F)(F)F)cc(C(F)(F)F)c2)S1` as the compound, how does the IC50 [1] read?
**A.** 8 µM

**Q.** For `O=C1NC(=O)/C(=C/c2cc(Br)ccc2OCc2ccccc2C(F)(F)F)S1`, which IC50 [1] is on record?
**A.** 8 µM

**Q.** For `O=C1NC(=O)/C(=C/c2cc(-c3ccccc3)ccc2OCc2ccccc2)S1`, which IC50 [1] is on record?
**A.** 16 µM

**Q.** For `CCc1ccc(CCOc2ccc(CC3SC(=O)NC3=O)cc2)nc1` (stereo unspecified) [PIOGLITAZONE], which IC50 [1] is on record?
**A.** 220 µM

**Q.** With `O=C1NC(=O)/C(=C/c2cc(Br)ccc2OCc2ccc(F)cc2)S1` as the compound, how does the IC50 [1] read?
**A.** 23 µM

**Q.** Which IC50 [1] does the source give for `O=C1NC(=O)/C(=C/c2ccc(OCc3ccc(C(F)(F)F)cc3)c(-c3ccccc3)c2)S1` here?
**A.** 6 µM

**Q.** For `O=C1NC(=O)/C(=C/c2cc(Br)ccc2OCc2ccc(C(F)(F)F)cc2)S1`, which IC50 [1] is on record?
**A.** 8 µM
